How the values were obtained:
[1] = Half life in rat liver microsomes; assay type: ADME
[2] = test system: NCI-H522; test: Antiproliferative activity against human NCI-H522 cells incubated for 48 hrs by sulforhodamine B assay; assay type: functional; conditions: NCI-H522, 48 h
In short: (§1)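 Run externally by the US National Cancer Institute as part of its 60 human cancer cell line cytotoxicity screen (NCI-60).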

[3] = Antiproliferative activity against human UACC62 cells incubated for 48 hrs by sulforhodamine B assay; assay type: functional; conditions: UACC-62, 48 h
[4] = biological target: T1, Phosphatidylinositol 4,5-bisphosphate 3-kinase catalytic subunit beta isoform (Homo sapiens, UniProt P42338); test: Inhibition of PI3K-beta (unknown origin) at 10 nM after 40 mins by ADP-Glo luminescent kinase assay
In short: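 Final enzyme was PI3Kβ 4.8 nM and PI3Kγ 7.6 nM. ADP-Glo reagent stopped the reaction (40 min), then detection reagent was added (60 min) and luminescence read. Percent inhibition was derived from RLU.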
Target sequence in this assay (P42338 whole entry, looked up, canonical isoform): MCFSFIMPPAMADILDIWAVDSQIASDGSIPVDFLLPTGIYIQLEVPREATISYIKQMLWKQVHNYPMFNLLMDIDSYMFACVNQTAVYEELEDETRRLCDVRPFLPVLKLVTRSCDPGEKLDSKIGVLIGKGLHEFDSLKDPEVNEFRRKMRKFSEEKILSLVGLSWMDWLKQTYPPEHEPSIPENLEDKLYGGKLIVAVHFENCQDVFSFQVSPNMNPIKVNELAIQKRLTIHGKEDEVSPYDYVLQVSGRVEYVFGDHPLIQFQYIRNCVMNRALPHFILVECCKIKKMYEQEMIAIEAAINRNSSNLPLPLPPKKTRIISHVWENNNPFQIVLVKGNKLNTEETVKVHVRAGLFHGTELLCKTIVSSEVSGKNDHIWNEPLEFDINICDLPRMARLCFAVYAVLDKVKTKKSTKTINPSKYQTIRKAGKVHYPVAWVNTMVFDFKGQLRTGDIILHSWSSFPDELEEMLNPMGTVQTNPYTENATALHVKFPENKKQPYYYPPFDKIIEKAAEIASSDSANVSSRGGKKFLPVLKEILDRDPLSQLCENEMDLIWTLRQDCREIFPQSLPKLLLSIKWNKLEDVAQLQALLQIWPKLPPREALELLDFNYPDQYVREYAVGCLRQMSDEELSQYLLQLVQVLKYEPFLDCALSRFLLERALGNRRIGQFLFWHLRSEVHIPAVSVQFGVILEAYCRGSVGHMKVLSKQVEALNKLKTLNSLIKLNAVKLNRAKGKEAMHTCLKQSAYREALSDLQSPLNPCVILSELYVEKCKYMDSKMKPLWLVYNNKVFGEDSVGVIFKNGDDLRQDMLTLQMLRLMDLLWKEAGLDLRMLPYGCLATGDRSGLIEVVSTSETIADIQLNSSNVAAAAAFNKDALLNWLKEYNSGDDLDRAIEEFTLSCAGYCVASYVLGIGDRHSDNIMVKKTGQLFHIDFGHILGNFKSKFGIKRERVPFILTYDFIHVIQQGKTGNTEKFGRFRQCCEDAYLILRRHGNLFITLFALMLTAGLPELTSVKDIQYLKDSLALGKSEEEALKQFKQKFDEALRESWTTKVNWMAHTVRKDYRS

[5] = biological target: T1, Phosphatidylinositol 4,5-bisphosphate 3-kinase catalytic subunit beta isoform; test: Inhibition of PI3K-beta (unknown origin) after 40 mins by ADP-Glo luminescent kinase assay
In short: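 ADP-Glo reagent stopped the reaction (40 min), then detection reagent was added (60 min) and luminescence read. Percent inhibition was derived from RLU.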
Target sequence in this assay (P42338 whole entry, canonical isoform): as the sequence (P42338 whole entry, looked up, canonical isoform) above

[6] = Antiproliferative activity against human BT549 cells incubated for 48 hrs by sulforhodamine B assay; assay type: functional; conditions: BT-549, 48 h; in short: as §1
[7] = Antiproliferative activity against human SF539 cells incubated for 48 hrs by sulforhodamine B assay; assay type: functional; conditions: SF-539, 48 h; in short: as §1
[8] = test system: MDA-MB-231; test: Antiproliferative activity against human MDA-MB-231 cells incubated for 48 hrs by sulforhodamine B assay; assay type: functional; conditions: MDA-MB-231, 48 h; in short: as §1
[9] = test system: M14; test: Antiproliferative activity against human M14 cells incubated for 48 hrs by sulforhodamine B assay; assay type: functional; conditions: M14, 48 h; in short: as §1
[10] = test system: MCF7; test: Antiproliferative activity against human MCF7 cells incubated for 48 hrs by sulforhodamine B assay; assay type: functional; conditions: MCF7, 48 h; in short: as §1
[11] = test system: 786-0; test: Antiproliferative activity against human 786-0 cells incubated for 48 hrs by sulforhodamine B assay; assay type: functional; conditions: 786-0, 48 h; in short: as §1
[12] = test system: MDA-MB-435; test: Antiproliferative activity against human MDA-MB-435 cells incubated for 48 hrs by sulforhodamine B assay; assay type: functional; conditions: MDA-MB-435, 48 h; in short: as §1
[13] = test system: SR; test: Antiproliferative activity against human SR cells incubated for 48 hrs by sulforhodamine B assay; assay type: functional; in short: as §1
[14] = Antiproliferative activity against human RXF393 cells incubated for 48 hrs by sulforhodamine B assay; assay type: functional; conditions: RXF 393, 48 h; in short: as §1
[15] = Antiproliferative activity against human IGROV1 cells incubated for 48 hrs by sulforhodamine B assay; assay type: functional; conditions: IGROV-1, 48 h
[16] = Antiproliferative activity against human PC3 cells incubated for 48 hrs by sulforhodamine B assay; assay type: functional; conditions: PC-3, 48 h; in short: as §1
[17] = Antiproliferative activity against human TK10 cells incubated for 48 hrs by sulforhodamine B assay; assay type: functional; conditions: TK-10, 48 h
[18] = biological target: Phosphatidylinositol 4,5-bisphosphate 3-kinase catalytic subunit alpha isoform (Homo sapiens, UniProt P42336); test: Inhibition of PI3K-alpha (unknown origin) using PIP2 as substrate incubated for 1 hr by Kinase-Glo luminescent kinase assay
[19] = test system: A498; test: Antiproliferative activity against human A498 cells incubated for 48 hrs by sulforhodamine B assay; assay type: functional; conditions: A498, 48 h; in short: as §1
[20] = Antiproliferative activity against human HOP92 cells incubated for 48 hrs by sulforhodamine B assay; assay type: functional; conditions: HOP-92, 48 h
[21] = Antiproliferative activity against human HCC2998 cells incubated for 48 hrs by sulforhodamine B assay; assay type: functional; conditions: HCC 2998, 48 h; in short: as §1
[22] = test system: U-251; test: Antiproliferative activity against human U251 cells incubated for 48 hrs by sulforhodamine B assay; assay type: functional; conditions: U-251, 48 h
[23] = test system: ACHN; test: Antiproliferative activity against human ACHN cells incubated for 48 hrs by sulforhodamine B assay; assay type: functional; in short: as §1
[24] = Antiproliferative activity against human HOP62 cells incubated for 48 hrs by sulforhodamine B assay; assay type: functional; conditions: HOP-62, 48 h; in short: as §1
[25] = Antiproliferative activity against human UACC257 cells incubated for 48 hrs by sulforhodamine B assay; assay type: functional; conditions: UACC-257, 48 h
[26] = test system: SK-MEL-5; test: Antiproliferative activity against human SK-MEL-5 cells incubated for 48 hrs by sulforhodamine B assay; assay type: functional; conditions: SK-MEL-5, 48 h; in short: as §1
[27] = read-out: pLC50 (the source's name) (converted)

Phosphatidylinositol 4,5-bisphosphate 3-kinase catalytic subunit alpha isoform, sequence (P42336 whole entry, canonical isoform): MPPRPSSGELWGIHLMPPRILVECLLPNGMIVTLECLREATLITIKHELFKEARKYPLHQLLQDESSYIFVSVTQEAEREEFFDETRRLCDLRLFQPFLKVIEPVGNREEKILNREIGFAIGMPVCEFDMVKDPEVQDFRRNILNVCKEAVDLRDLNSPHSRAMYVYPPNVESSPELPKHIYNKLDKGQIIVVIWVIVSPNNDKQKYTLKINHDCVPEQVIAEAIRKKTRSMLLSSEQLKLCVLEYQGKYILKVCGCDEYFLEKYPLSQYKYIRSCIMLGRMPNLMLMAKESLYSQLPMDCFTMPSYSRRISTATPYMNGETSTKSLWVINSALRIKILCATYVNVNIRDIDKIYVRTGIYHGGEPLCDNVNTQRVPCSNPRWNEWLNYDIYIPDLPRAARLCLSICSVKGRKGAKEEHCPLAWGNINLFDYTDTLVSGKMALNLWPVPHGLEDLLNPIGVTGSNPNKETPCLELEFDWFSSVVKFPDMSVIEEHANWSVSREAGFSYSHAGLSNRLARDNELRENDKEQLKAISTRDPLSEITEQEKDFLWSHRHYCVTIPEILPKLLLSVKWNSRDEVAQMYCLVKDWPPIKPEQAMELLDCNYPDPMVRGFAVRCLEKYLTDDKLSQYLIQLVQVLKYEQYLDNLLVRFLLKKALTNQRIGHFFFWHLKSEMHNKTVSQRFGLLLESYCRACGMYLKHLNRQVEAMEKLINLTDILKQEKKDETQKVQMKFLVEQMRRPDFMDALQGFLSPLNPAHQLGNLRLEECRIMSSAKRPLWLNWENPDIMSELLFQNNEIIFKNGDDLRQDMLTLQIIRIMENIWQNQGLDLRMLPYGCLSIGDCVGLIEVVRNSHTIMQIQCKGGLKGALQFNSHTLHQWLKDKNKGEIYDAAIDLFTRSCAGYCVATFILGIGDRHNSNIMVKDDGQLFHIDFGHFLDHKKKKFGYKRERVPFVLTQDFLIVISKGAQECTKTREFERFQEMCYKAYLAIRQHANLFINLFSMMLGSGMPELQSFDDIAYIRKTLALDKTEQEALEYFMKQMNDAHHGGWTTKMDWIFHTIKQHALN

Compound: COc1ncc(-c2ccc3nccc(C#CCN4CCN(S(C)(=O)=O)CC4)c3c2)cc1NS(=O)(=O)c1ccc(F)cc1F
- half-life [1]: 29 min
- GI50 [2]: 178 nM
- CC50 [2, 27]: 5890 nM
- TGI ([2]; read-out: pTGI (converted)): 1740 nM
- GI50 [3]: 33.1 nM
- CC50 [3, 27]: 3240 nM
- TGI ([3]; read-out: pTGI (converted)): 282 nM
- inhibition [4]: 69%
- IC50 [5]: 9.4 nM
- GI50 [6]: 41.7 nM
- CC50 [6, 27]: 4570 nM
- TGI ([6]; read-out: pTGI (converted)): 813 nM
- GI50 [7]: 55 nM
- CC50 [7, 27]: 2690 nM
- TGI ([7]; read-out: pTGI (converted)): 363 nM
- GI50 [8]: 437 nM
- CC50 [8, 27]: 72400 nM
- TGI ([8]; read-out: pTGI (converted)): 19500 nM
- GI50 [9]: 72.4 nM
- CC50 [9, 27]: 19100 nM
- TGI ([9]; read-out: pTGI (converted)): 1580 nM
- GI50 [10]: < 10 nM
- CC50 [10, 27]: 49000 nM
- TGI ([10]; read-out: pTGI (converted)): 1780 nM
- GI50 [11]: 44.7 nM
- CC50 [11, 27]: 49000 nM
- TGI ([11]; read-out: pTGI (converted)): 1450 nM
- GI50 [12]: 75.9 nM
- CC50 [12, 27]: 6610 nM
- TGI ([12]; read-out: pTGI (converted)): 1070 nM
- GI50 [13]: 251 nM
- CC50 [13, 27]: > 100000 nM
- TGI ([13]; read-out: pTGI (converted)): 15500 nM
- GI50 [14]: 51.3 nM
- CC50 [14, 27]: 11700 nM
- TGI ([14]; read-out: pTGI (converted)): 427 nM
- GI50 [15]: < 10 nM
- CC50 [15, 27]: > 100000 nM
- GI50 [16]: 63.1 nM
- CC50 [16, 27]: 36300 nM
- TGI ([16]; read-out: pTGI (converted)): 10200 nM
- GI50 [17]: 11.8 nM
- CC50 [17, 27]: 38900 nM
- IC50 [18]: 2 nM
- GI50 [19]: 37.1 nM
- CC50 [19, 27]: 2190 nM
- TGI ([19]; read-out: pTGI (converted)): 245 nM
- GI50 [20]: 13.8 nM
- CC50 [20, 27]: 58900 nM
- GI50 [21]: 61.7 nM
- CC50 [21, 27]: 3980 nM
- TGI ([21]; read-out: pTGI (converted)): 1120 nM
- GI50 [22]: 178 nM
- CC50 [22, 27]: 4680 nM
- TGI ([22]; read-out: pTGI (converted)): 1510 nM
- GI50 [23]: 45.7 nM
- CC50 [23, 27]: 34700 nM
- TGI ([23]; read-out: pTGI (converted)): 6920 nM
- GI50 [24]: < 10 nM
- CC50 [24, 27]: 63100 nM
- TGI ([24]; read-out: pTGI (converted)): 2820 nM
- GI50 [25]: 38.9 nM
- CC50 [25, 27]: 15500 nM
- TGI ([25]; read-out: pTGI (converted)): 603 nM
- GI50 [26]: 195 nM
- CC50 [26, 27]: 2950 nM
- TGI ([26]; read-out: pTGI (converted)): 550 nM

Reference: ChEMBL document CHEMBL3763019, “Discovery of benzenesulfonamide derivatives as potent PI3K/mTOR dual inhibitors with in vivo efficacies against hepatocellular carcinoma” (Bioorg Med Chem, 2016)
